# Screens as filed in PubChem.
# KCC2 mod = KCC2 (human) Cl- transport modulation; Q9H2X9; KCC2 cells, thallium flux FluoZin-2 fluorescence; B-score of Tl+ flux slope (higher = more flux/activation; lower = inhibition) at 10 µM; 190,000 compounds, 2.2% hits;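 active = thallium flux slope and its plate-corrected score both differing from the plate sample mean at a set confidence after two filtering rounds, in either direction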;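 also: slope of fluorescence scaled to starting intensity during 10 to 20 s after thallium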
# HSV augment = HSV replication enhancement; HSV replication augmentation in cells, fold increase; maximum fold increase; 220,000 compounds, 0.005% hits; in the data active = maximum fold increase above about 1.5; inconclusive = no clear call, values can overlap the other calls; tested in PC3 cells
# STAT1 blocker = STAT1 signaling inhibition; NIH 3T3 STAT1-luciferase reporter, IFN-gamma, luminescence; inhibition, % at 5.5 µM; 200,000 compounds, 0.35% hits; AID 920;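 active = inhibition above a set limit, the mean inhibition across all tested compounds plus 3 SD, cut at about 34% in these data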;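 also: 0% = IFN-gamma with DMSO and 100% = IFN-gamma with 300 µM nifuroxazide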
# STAT3 activator = activators of IL-6 induced STAT3 signaling | activation (% of control), % at 5.6 µM | U3A cells, IL-6 STAT3-luciferase reporter, luminescence; 100% = signal with IL-6 EC80 alone | 190,000 compounds, 0.91% hits | AID 871;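 active = activation above the screen-wide mean of compound activation plus 3 SD, cut at about 130% in these data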;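 also: 0% = background luminescence of wells with medium and substrate only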
#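 System – human U3A cells carrying STAT3-luciferase construct · Probe or stimulus – Interleukin-6, 33 ng/mL · Schedule – compound 1 h, then IL-6 6 h at 37 °C · Signal – luminescence from STAT3-driven luciferase reporter · Evaluation – percent of IL-6-only median luminescence · Benchmarks – IL-6-only high control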
# STAT3 blocker = inhibitors of IL-6 induced STAT3 signaling | AID 862 | 190,000 compounds, 0.89% hits | U3A cells, IL-6 STAT3-luciferase reporter, luminescence; host cell line lacks STAT1 | inhibition, % at 5.5 µM;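 active = inhibition above the mean inhibition across all screened compounds plus 3 SD, cut at about 44% in these data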;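 also: 0% = DMSO only wells and 100% = 100 µM nifuroxazide control wells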
# STAT1 activator = increases IFN-gamma driven STAT1 reporter signal; NIH 3T3 STAT1-luciferase reporter, luminescence; 100% = IFN-gamma alone, no compound; activation (% of control), % at 5.5 µM; 200,000 compounds, 2.6% hits;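 active = activation above the screen-wide mean activation plus 3 SD, cut at about 130% in these data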;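 also: raw ratio to IFN-gamma control signal so 100% means no change and 0% no light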
# KCC2 secondary = confirmation of human KCC2 transport modulators; shares compounds with KCC2 mod; HEK293-KCC2, thallium flux, FluoZin2 fluorescence; hits give high values; normalised thallium flux (F/F0 slope) at 10 µM; 3,700 compounds, 15% hits;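 active = thallium flux slope above the same plate's solvent-only control mean plus 3 SD; inconclusive = the two replicate wells disagree; inactive = no significant difference from solvent-only control wells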
# KCC2 bumet counter = thallium flux despite bumetanide block in KCC2 cells, secondary assay 3 | normalized thallium flux at 10 µM | AID 1714 | HEK293-KCC2 + bumetanide/ouabain, thallium flux FluoZin2; hits give high values | 3,700 compounds, 49% hits | shares compounds with KCC2 mod;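 active = thallium entry rate above the same plate's blocked-transporter control wells by more than 3 SD; inconclusive = the two repeat wells disagree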;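 also: raw slope of fluorescence over initial fluorescence between 10 and 20 s after thallium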
# KCC2 sec2 = confirmation of human KCC2 transport modulators | HEK293-KCC2, thallium flux FluoZin2 fluorescence; actives lie on both sides; F/F0 rise rate, 10–20 s post-thallium | 3,700 compounds, 23% hits | AID 1715 | normalized thallium flux at 10 µM | shares compounds with KCC2 mod;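 active = thallium flux slope more than 3 SD above or below the plate's solvent-only control mean, mostly below; inconclusive = the two repeat wells disagreed; inactive = no significant shift from solvent-only controls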;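 also: raw slope with 0.1% DMSO as baseline and bumetanide as block control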
# HEK counter1 = acts in parental HEK cells, KCC2 counter-screen; AID 1716; 3,700 compounds, 46% hits; thallium flux rate (normalised fluorescence) at 10 µM; shares compounds with KCC2 mod; HEK293 parental cells, thallium flux FluoZin2, ouabain; baseline-ratio fluorescence slope, 10–20 s after thallium;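 active = thallium flux rate significantly above the same plate's solvent-only control wells, beyond their mean plus 3 SD; inconclusive = the two replicate wells gave conflicting results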
# KCC2 retest ouab = KCC2 (human) modulation, ouabain retest | raw Tl+ flux slope (below DMSO = inhibition, above = activation) at 10 µM | 3,700 compounds, 48% hits | shares compounds with KCC2 mod | HEK293-KCC2, thallium flux FluoZin2 fluorescence; bidirectional: low = inhibitor, high = activator;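 active = thallium flux slope beyond 3 SD from same-plate DMSO control mean in most replicates, usually higher, sometimes lower; inconclusive = repeat tests gave conflicting results; inactive = no significant difference from controls in most replicates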;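 also: slope of initial-normalized fluorescence between seconds 10 and 20 after thallium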
# HEK counter2 = counter-screen for KCC2 modulators: effect in parental HEK293 cells; shares compounds with KCC2 mod; thallium flux FluoZin-2 fluorescence slope; thallium flux slope at 10 µM; 3,700 compounds, 33% hits; AID 1718;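 active = thallium flux slope above the same plate's solvent-control mean plus 3 SD in both duplicate wells; inconclusive = duplicate wells that disagreed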;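 also: run without ouabain in cells lacking the KCC2 cotransporter; slope of fluorescence scaled to its starting value between 10 and 20 s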
# An asterisk follows results filed as active; i = inactive; ? = inconclusive; . = no result given. The list is not random: actives were taken first. Their share in the collection is about 5.5%.
SMILES,KCC2 mod,HSV augment,STAT1 blocker,STAT3 activator,STAT3 blocker,STAT1 activator,KCC2 secondary,KCC2 bumet counter,KCC2 sec2,HEK counter1,KCC2 retest ouab,HEK counter2
COc1ccc(C2c3sc(=O)[nH]c3SC3C(=O)N(c4ccccc4)C(=O)C32)cc1 (centres undefined),-5.92*,i,2.1,96.8,9.1,98.1,0.00546,0.00869*,0.0221*,0.00971*,0.0111*,0.0108
O=C(CSc1ccccc1)N1CCN(c2ccccc2)CC1,.,i,-9.6,102.9,0.9,108.8,.,.,.,.,.,.
CC1CCCC(NC(=O)CCC(=O)c2ccc(F)cc2)C1C (centres undefined),-3.98*,i,.,.,.,.,0.00641,0.00526,0.0304,0.00701,0.0181,0.00962
CCCn1c(C(C)C)n[nH]c1=S,-0.0179,i,.,.,.,.,.,.,.,.,.,.
CC(C)n1c(NCc2nc3ccccc3n2C)nc2ccccc21,.,i,-1.9,103.1,0.6,101.8,0.00783,0.0057,0.0316,0.00703,0.0169,?
O=C(NCCSCc1ccccc1)c1cc(S(=O)(=O)N2CCOCC2)ccc1F,-3.8*,.,3.9,105.0,-1.6,94.9,0.00632,0.00511,0.0263*,0.00757,?,0.0106
CC(C)CNC(=O)c1ccccc1NC(=O)c1ccccc1N(C)S(C)(=O)=O,-3.84*,i,1.5,99.1,2.1,98.6,0.0065,0.00466,?,?,0.0195,0.0105
CCN(CC)C(=O)/C(=C\c1ccc(Br)cc1)NC(=O)c1ccccc1OC,.,i,3.1,107.5,2.9,97.2,.,.,.,.,.,.
COc1ccc(/C=C2/SC(=O)N(CCNC(=O)C3CCCN3C(=O)c3cccs3)C2=O)cc1 (centres undefined),-2.48,i,-1.1,99.4,0.7,101.0,.,.,.,.,.,.
CN(c1ccccc1)c1ccc(/C=C(\CCC(=O)O)c2nc3ccccc3s2)cc1[N+](=O)[O-],-6.94*,i,-0.2,100.1,-2.7,100.1,0.00526,0.00465,0.0212*,0.00693,0.0117*,0.00978
Cc1cccc2cc(C#N)c(NCCCNS(=O)(=O)c3ccc(Cl)cc3)nc12,-0.21,i,.,.,.,.,.,.,.,.,.,.
CN1C(=S)SC(C)(C)C1NO (centres undefined),-4.66*,i,12.8,101.9,4.2,88.3,0.00842,0.00454,0.0315,0.00752,0.0208,0.0112
CCOc1ccc(CCNC(=O)CSc2cc(=O)n(CC)c3ccccc23)cc1OCC,-0.396,i,6.9,94.1,5.0,95.6,.,.,.,.,.,.
NC(=O)COC(=O)/C=C/c1cccc(Br)c1,-7.7*,i,-7.0,96.4,6.7,105.9,0.0092,0.00641,0.0333,0.00791,0.0212,0.0103
CCC(=O)c1ccc(OCC(=O)NCCc2ccccn2)cc1,-0.335,i,1.2,103.5,1.0,100.4,.,.,.,.,.,.
C=CCN(c1cccc(C(F)(F)F)c1)S(=O)(=O)c1cccc(C(=O)OCC(=O)Nc2ccccc2)c1,-0.969,i,13.5,87.3,16.9,88.0,.,.,.,.,.,.
CCCCC(c1nnnn1Cc1ccco1)N1CCN(c2nc3ccccc3s2)CC1 (centres undefined),-6.93*,i,-3.3,104.7,-2.7,103.0,0.00918,0.00634,?,0.00668,0.0152*,0.0106
CCn1cc(C(=O)NCc2cccnc2)c(=O)c2cc(F)c(N3CCN(C(=O)c4ccco4)CC3)cc21,0.447,i,2.1,87.9,19.5,98.1,.,.,.,.,.,.
